Laboratory results from PMC3873380 (Molecular pharmaceutics, 2013).

Test system: SK-OV-3 cells
Assay: Confocal microscopy on live cells
Type: cell-based, human
Details: F′-PEpYLGLD 5 μM alone, opti-MEM, 2 h, 37 °C
Procedure, shortened: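 SK-OV-3 seeded at 1 × 10^5 cells/well on coverslips overnight in EMEM, then rinsed with opti-MEM. Exposed to treatments in opti-MEM for 2 h at 37 °C, washed three times with PBS and mounted. Imaged by laser scanning confocal, 20× objective, sequential frame mode. Channels: FITC (ex 488, em 500–550 nm), DAPI (ex 405, em 425–475 nm), DIC.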

## F′-PEpYLGLD
  intracellular fluorescence of F′-PEpYLGLD alone (confocal): No green fluorescence was observed
